Experiments:
Rattus norvegicus [1] = test: Distribution of the radio labelled compound in cerebellum of rat brain after intravenous administration in presence of reboxetine after 60 min; format: ADME, organism-based; settings: in vivo, 1 h
Method in brief: (§1)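 Male Sprague–Dawley rats (200–250 g) under ketamine/xylazine anaesthesia with tail-vein cannulas. Blocker or none given 15 min before ~20 μCi [123I] tracer iv in 0.2 mL 10% ethanol/saline; blocker dose 4 mg/kg.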

Rattus norvegicus [2] = test: Distribution of the radio labelled compound in frontal cortex of rat brain after intravenous administration in presence of RTI-113 after 60 min; format: ADME, organism-based; settings: in vivo, 1 h; method in brief: as §1
Rattus norvegicus [3] = test: Distribution of the radio labelled compound in frontal cortex of rat brain after intravenous administration in presence of citalopram after 60 min; format: ADME, organism-based; settings: in vivo, 1 h; method in brief: as §1
Rattus norvegicus [4] = test: Distribution of the radio labelled compound in hippocampus of rat brain after intravenous administration in absence of blocker after 60 min; format: ADME, organism-based; settings: in vivo, 1 h; method in brief: as §1
Rattus norvegicus [5] = test: Distribution of the radio labelled compound in hippocampus of rat brain after intravenous administration in presence of RTI-113 after 60 min; format: ADME, organism-based; settings: in vivo, 1 h; method in brief: as §1
Rattus norvegicus [6] = test: Distribution of the radio labelled compound in hippocampus of rat brain after intravenous administration in presence of citalopram after 60 min; format: ADME, organism-based; settings: in vivo, 1 h; method in brief: as §1
Rattus norvegicus [7] = test: Distribution of the radio labelled compound in hippocampus of rat brain after intravenous administration in presence of reboxetine after 60 min; format: ADME, organism-based; settings: in vivo, 1 h; method in brief: as §1
Rattus norvegicus [8] = test: Distribution in occipital cortex of rat brain after intravenous administration by using [123I]ZIET after 5 min; format: ADME, organism-based; settings: in vivo
Method in brief: (§2)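 Male Sprague–Dawley rats (200–250 g), fed ad libitum, given ~20 μCi radiotracer iv via tail-vein cannula in 0.2 mL 10% ethanol/saline under ketamine/xylazine im anesthesia. Killed at 5, 30, 60 or 120 min (n = 5; n = 4 at 120 min). Brain regions dissected, weighed, gamma-counted with dose standards, decay-corrected; mean %ID/g ± SE.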

Rattus norvegicus [9] = test: Distribution in occipital cortex of rat brain after intravenous administration by using [123I]ZIET after 60 min; format: ADME, organism-based; settings: in vivo, 1 h; method in brief: as §2
Rattus norvegicus [10] = test: Distribution in rest of rat brain after intravenous administration by using [123I]ZIET after 120 min; format: ADME, organism-based; settings: in vivo, 2 h; method in brief: as §2
Rattus norvegicus [11] = test: Distribution in rest of rat brain after intravenous administration by using [123I]ZIET after 60 min; format: ADME, organism-based; settings: in vivo, 1 h; method in brief: as §2
Rattus norvegicus [12] = test: Distribution in thyroid of rat brain after intravenous administration by using [123I]ZIET after 30 min; format: ADME, organism-based, Thyroid gland; settings: in vivo, 0.5 h; method in brief: as §2
Rattus norvegicus [13] = test: Distribution in thyroid of rat brain after intravenous administration by using [123I]ZIET after 5 min; format: ADME, organism-based, Thyroid gland; settings: in vivo; method in brief: as §2
Rattus norvegicus [14] = test: Distribution of the radio labelled compound in blood of rat brain after intravenous administration in presence of reboxetine after 60 min; format: ADME, organism-based; settings: in vivo, 1 h
Method in brief: (§3)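 Male Sprague–Dawley rats (200–250 g), ketamine/xylazine anesthesia, tail-vein cannula. Blocker (4 mg/kg) or nothing given 15 min before iv [123I]ZIET in 10% ethanol/saline. Killed 60 min post-tracer.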

Rattus norvegicus [15] = test: Distribution of the radio labelled compound in brainstem of rat brain after intravenous administration in absence of blocker after 60 min; format: ADME, organism-based; settings: in vivo, 1 h; method in brief: as §3
Rattus norvegicus [16] = test: Distribution in hippocampus of rat brain after intravenous administration by using [123I]ZIET after 60 min; format: ADME, organism-based; settings: in vivo, 1 h; method in brief: as §2
Rattus norvegicus [17] = test: Distribution in hypothalamus of rat brain after intravenous administration by using [123I]ZIET after 120 min; format: ADME, organism-based; settings: in vivo, 2 h; method in brief: as §2
Rattus norvegicus [18] = test: Distribution in hypothalamus of rat brain after intravenous administration by using [123I]ZIET after 5 min; format: ADME, organism-based; settings: in vivo; method in brief: as §2
Rattus norvegicus [19] = test: Distribution of the radio labelled compound in rest of rat brain after intravenous administration in presence of citalopram after 60 min; format: ADME, organism-based; settings: in vivo, 1 h; method in brief: as §1
Rattus norvegicus [20] = test: Distribution of the radio labelled compound in striatum of rat brain after intravenous administration in absence of blocker after 60 min; format: ADME, organism-based; settings: in vivo, 1 h; method in brief: as §1
Rattus norvegicus [21] = test: Distribution of the radio labelled compound in striatum of rat brain after intravenous administration in presence of citalopram after 60 min; format: ADME, organism-based; settings: in vivo, 1 h; method in brief: as §1
Rattus norvegicus [22] = test: Distribution of the radio labelled compound in thyroid of rat brain after intravenous administration in absence of blocker after 60 min; format: ADME, organism-based, Thyroid gland; settings: in vivo, 1 h; method in brief: as §1
Rattus norvegicus [23] = test: Distribution of the radio labelled compound in thyroid of rat brain after intravenous administration in presence of RTI-113 after 60 min; format: ADME, organism-based, Thyroid gland; settings: in vivo, 1 h; method in brief: as §1
Rattus norvegicus [24] = test: Distribution of the radio labelled compound in thyroid of rat brain after intravenous administration in presence of citalopram after 60 min; format: ADME, organism-based, Thyroid gland; settings: in vivo, 1 h; method in brief: as §1
Rattus norvegicus [25] = test: Distribution of the radio labelled compound in thyroid of rat brain after intravenous administration in presence of reboxetine after 60 min; format: ADME, organism-based, Thyroid gland; settings: in vivo, 1 h; method in brief: as §1
Rattus norvegicus [26] = test: Distribution of the radio labelled compound in hypothalamus of rat brain after intravenous administration in absence of blocker after 60 min; format: ADME, organism-based; settings: in vivo, 1 h; method in brief: as §1
Rattus norvegicus [27] = test: Distribution in blood […] after intravenous administration by using [123I]-ZIET after 30 min; format: ADME, organism-based; settings: in vivo, 0.5 h; method in brief: as §2
Rattus norvegicus [28] = test: Distribution in brainstem of rat brain after intravenous administration by using [123I]ZIET after 120 min; format: ADME, organism-based; settings: in vivo, 2 h; method in brief: as §2
Rattus norvegicus [29] = test: Distribution in brainstem of rat brain after intravenous administration by using [123I]ZIET after 30 min; format: ADME, organism-based; settings: in vivo, 0.5 h; method in brief: as §2
Rattus norvegicus [30] = test: Distribution in cerebellum of rat brain after intravenous administration by using [123I]ZIET after 60 min; format: ADME, organism-based; settings: in vivo, 1 h; method in brief: as §2
Rattus norvegicus [31] = test: Distribution in frontal cortex of rat brain after intravenous administration by using [123I]ZIET after 5 min; format: ADME, organism-based; settings: in vivo; method in brief: as §2
Rattus norvegicus [32] = test: Distribution in frontal cortex of rat brain after intravenous administration by using [123I]ZIET after 60 min; format: ADME, organism-based; settings: in vivo, 1 h; method in brief: as §2
Rattus norvegicus [33] = test: Distribution in hippocampus of rat brain after intravenous administration by using [123I]ZIET after 120 min; format: ADME, organism-based; settings: in vivo, 2 h; method in brief: as §2
Rattus norvegicus [34] = test: Distribution in hippocampus of rat brain after intravenous administration by using [123I]ZIET after 30 min; format: ADME, organism-based; settings: in vivo, 0.5 h; method in brief: as §2
Rattus norvegicus [35] = test: Distribution in hippocampus of rat brain after intravenous administration by using [123I]ZIET after 5 min; format: ADME, organism-based; settings: in vivo; method in brief: as §2
Rattus norvegicus [36] = test: Distribution of the radio labelled compound in hypothalamus of rat brain after intravenous administration in presence of RTI-113 after 60 min; format: ADME, organism-based; settings: in vivo, 1 h; method in brief: as §1
Rattus norvegicus [37] = test: Distribution of the radio labelled compound in hypothalamus of rat brain after intravenous administration in presence of reboxetine after 60 min; format: ADME, organism-based; settings: in vivo, 1 h; method in brief: as §1
[38] = Ratio of radioactivity in brainstem of rat brain to that of rat cerebellum after intravenous administration after 120 min; format: functional
Method in brief: (§4)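 Male Sprague–Dawley rats (200–250 g) given ~20 μCi [123I] tracer iv in 0.2 mL 10% ethanol/saline under ketamine/xylazine; killed at 5, 30, 60, 120 min (n = 5; n = 4 at 120 min). Brain regions dissected, gamma counted, decay-corrected to %ID/g; regional uptake divided by cerebellum.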

[39] = Ratio of radioactivity in brainstem of rat brain to that of rat cerebellum after intravenous administration after 5 min; format: functional; method in brief: as §4
[40] = Ratio of radioactivity in hippocampus of rat brain to that of rat cerebellum after intravenous administration after 5 min; format: functional; method in brief: as §4
[41] = Ratio of radioactivity in hypothalamus of rat brain to that of rat cerebellum after intravenous administration after 60 min; format: functional; method in brief: as §4
[42] = Ratio of radioactivity in occipital cortex of rat brain to that of rat cerebellum after intravenous administration after 5 min; format: functional; method in brief: as §4
[43] = Ratio of radioactivity in rest of rat brain to that of rat cerebellum after intravenous administration after 30 min; format: functional; method in brief: as §4
[44] = Ratio of radioactivity in rest of rat brain to that of rat cerebellum after intravenous administration after 5 min; format: functional; method in brief: as §4

COC(=O)C1C(c2ccc(/C=C\[123I])cc2)CC2CCC1N2C (centres undefined)
Activity (Rattus norvegicus [1]): 0.15 | Activity (Rattus norvegicus [2]): 0.49 | Activity (Rattus norvegicus [3]): 0.21 | Activity (Rattus norvegicus [4]): 0.4 | Activity (Rattus norvegicus [5]): 0.42 | Activity (Rattus norvegicus [6]): 0.17 | Activity (Rattus norvegicus [7]): 0.41 | Activity (Rattus norvegicus [8]): 0.45 | Activity (Rattus norvegicus [9]): 0.63 | Activity (Rattus norvegicus [10]): 0.39 | Activity (Rattus norvegicus [11]): 0.54 | Activity (Rattus norvegicus [12]): 0.74 | Activity (Rattus norvegicus [13]): 0.08 | Activity (Rattus norvegicus [14]): 0.26 | Activity (Rattus norvegicus [15]): 0.33 | Activity (Rattus norvegicus [16]): 0.63 | Activity (Rattus norvegicus [17]): 0.6 | Activity (Rattus norvegicus [18]): 0.36 | Activity (Rattus norvegicus [19]): 0.18 | Activity (Rattus norvegicus [20]): 0.42 | Activity (Rattus norvegicus [21]): 0.26 | Activity (Rattus norvegicus [22]): 0.54 | Activity (Rattus norvegicus [23]): 1.01 | Activity (Rattus norvegicus [24]): 0.93 | Activity (Rattus norvegicus [25]): 1.12 | Activity (Rattus norvegicus [26]): 0.42 | Activity (Rattus norvegicus [27]): 0.53 | Activity (Rattus norvegicus [28]): 0.41 | Activity (Rattus norvegicus [29]): 0.65 | Activity (Rattus norvegicus [30]): 0.27 | Activity (Rattus norvegicus [31]): 0.45 | Activity (Rattus norvegicus [32]): 0.71 | Activity (Rattus norvegicus [33]): 0.47 | Activity (Rattus norvegicus [34]): 0.72 | Activity (Rattus norvegicus [35]): 0.38 | Activity (Rattus norvegicus [36]): 0.55 | Activity (Rattus norvegicus [37]): 0.46 | Ratio [38]: 3 | Ratio [39]: 1 | Ratio [40]: 1.1 | Ratio [41]: 2.6 | Ratio [42]: 1.3 | Ratio [43]: 1.6 | Ratio [44]: 1.1
